{"data": "Published values from different studies", "Cnr2": "Cannabinoid receptor 2 (Cnr2, Mus musculus, UniProt P47936)", "SLCO1B3": "Solute carrier organic anion transporter family member 1B3 (SLCO1B3, Homo sapiens, UniProt Q9NPD5)", "G protein-coupled receptor 88": "G protein-coupled receptor 88 (Homo sapiens, UniProt Q9GZN0)"}
{"SMILES": "CCCCCCC(C)(C)c1cc(O)c2c(c1)OC(C)(C)[C@@H]1CC=C(C)C[C@@H]21", "target": "Cnr2", "test": "ligand displacement, radioligand", "conditions": "cell membranes", "measurement": "Ki", "value": "0.0014 µM"}
{"SMILES": "CC(C)(C)[C@H](NC(=O)C(F)(F)F)C(=O)N1C[C@H]2[C@@H]([C@H]1C(=O)N[C@H](C#N)C[C@@H]1CCNC1=O)C2(C)C", "target": "SLCO1B3", "test": "transporter uptake, inhibitor", "measurement": "Ki", "value": "283 µM"}
{"SMILES": "O=C[C@H](C[C@@H]1CCNC1=O)NC(=O)[C@H](CC1CCCCC1)NC(=O)c1cc2ccccc2[nH]1", "target": "Procathepsin L (CTSL, Homo sapiens, UniProt P07711)", "test": "enzyme activity, inhibitor", "measurement": "IC50", "value": "0.00021 µM"}
{"SMILES": "CCOC(=O)c1cncn1[C@H](C)c1ccccc1", "target": "SLCO1B3", "test": "transporter uptake, inhibitor, fluorescence", "system": "CHO", "conditions": "30 min, pH 7.4", "measurement": "IC50", "value": "> 100 µM"}
{"SMILES": "CCCCCOc1ccc([C@@H](CO)C(=O)N[C@H](C)c2ccccc2)cc1", "target": "G protein-coupled receptor 88", "test": "cAMP, agonist, TR-FRET", "measurement": "EC50", "value": "3.24 µM"}
{"SMILES": "O=c1[nH]c2ccccc2n1C1CCN(CCCC(c2ccc(F)cc2)c2ccc(F)cc2)CC1", "target": "Signal transducer and activator of transcription 5B, SH2 (STAT5B, Homo sapiens, UniProt P51692)", "test": "protein-protein interaction, inhibitor, FP", "measurement": "IC50", "value": "75.1 µM"}
{"SMILES": "CCCCOc1ccc([C@@H](CO)C(=O)N[C@H](C)c2ccccc2)cc1", "target": "G protein-coupled receptor 88", "test": "cAMP, agonist, TR-FRET", "measurement": "EC50", "value": "5.13 µM"}
{"SMILES": "Cc1c(C(=O)c2cccc3ccccc23)c2cccc3c2n1[C@H](CN1CCOCC1)CO3", "target": "Cnr2", "test": "ligand displacement, radioligand", "conditions": "cell membranes", "measurement": "Ki", "value": "0.0058 µM"}
{"SMILES": "OCCCCO", "target": "Cytochrome P450 2E1 (Cyp2e1, Rattus norvegicus, UniProt P05182)", "test": "enzyme activity, inhibitor", "system": "Fischer 344 rat, liver microsomes", "conditions": "30 min", "measurement": "IC50", "value": "5800 µM"}
